Test results reported in ChEMBL document CHEMBL3108716, “Anti-inflammatory and chondroprotective activity of (+)-α-pinene: structural and enantiomeric selectivity” (2014).
Activity calls are given as the source filed them. The rule behind the calls is not given here.

What was measured:
Homo sapiens [1] = species on record: Homo sapiens; experiment: Antiinflammatory activity against human primary chondrocytes assessed as inhibition of IL-1beta-induced NO production at 10 to 25 ug/ml after 30 mins by Griess method; type: functional
Homo sapiens [2] = species on record: Homo sapiens; experiment: Antiinflammatory activity against human primary chondrocytes assessed as inhibition of IL-1beta-induced iNOS protein expression level after 30 mins by Western blotting analysis relative to IL-1beta treated control; type: functional
Procedure, shortened: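 Serum-starved primary human chondrocytes pretreated 30 min with compound in DMSO (≤0.1% final), then IL-1β 10 ng/mL for 24 h. Total extracts immunoblotted with mouse monoclonal anti-human iNOS and detected by chemifluorescence. Band intensity normalized to β-tubulin or actin and expressed relative to IL-1β alone. Mean ± SEM, ≥4 independent experiments; paired t test.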

[3] = target: MAP kinase p38 (Homo sapiens) (UniProt O15264+Q15759+Q16539+P53778); experiment: Inhibition of IL-1beta-induced p38 MAPK phosphorylation in human primary chondrocytes at 200 ug/ml by Western blotting analysis relative to IL-1beta treated control; type: cell-based
[4] = target: T1, c-Jun N-terminal kinase, JNK (Homo sapiens) (UniProt P45983+P53779+P45984); experiment: Inhibition of IL-1beta-induced JNK phosphorylation in human primary chondrocytes at 200 ug/ml by Western blotting analysis relative to IL-1beta treated control; type: cell-based; settings: values are per cent of control
[5] = Antiinflammatory activity against human primary chondrocytes assessed as inhibition of IL-1beta-induced NO production at 200 ug/ml after 30 mins by Griess method relative to IL-1beta treated control; values are per cent of control; settings: 0.5 h
C28/I2 [6] = experiment: Inhibition of NFkappaB activation in human C28/I2 cells assessed as reduction of IL-1beta-induced IkappaBalpha phosphorylation at 200 ug/ml after 30 mins by Western blotting analysis relative to IL-1beta treated control; values are per cent of control
Homo sapiens [7] = species on record: Homo sapiens; experiment: Inhibition of NFkappaB activation in human primary chondrocytes assessed as reduction of IL-1beta-induced MMP1 mRNA expression at 200 ug/ml by quantitative RT-PCR analysis relative to IL-1beta treated control; type: cell-based
Procedure, shortened: (§1)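 Serum-starved primary human chondrocytes exposed 12 h to IL-1β 10 ng/mL with or without 200 μg/mL compound, the compound added 30 min before the stimulus. MMP-1 and MMP-13 mRNA quantified by RT-PCR and expressed versus IL-1β-treated cells. Mean ± SEM of at least four independent experiments; paired t test.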

[8] = target: T1, c-Jun N-terminal kinase, JNK (Homo sapiens); experiment: Inhibition of JNK activation in human primary chondrocytes assessed as reduction of IL-1beta-induced MMP13 mRNA expression at 200 ug/ml by quantitative RT-PCR analysis relative to IL-1beta treated control; type: cell-based; procedure, shortened: as §1
[9] = Antiinflammatory activity against human primary chondrocytes assessed as IL-1beta-induced iNOS protein expression level after 30 mins by Western blotting analysis relative to IL-1beta treated control
[10] = Chondroprotective activity in human primary chondrocytes assessed as effect on IL-1beta-induced collagen2/1 mRNA expression at 200 ug/ml by quantitative RT-PCR analysis relative to IL-1beta treated control; type: functional
Procedure, shortened: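 Primary human chondrocytes treated 24 h with IL-1β 10 ng/mL with or without 200 μg/mL compound after a 30 min pretreatment; TIMP-1, collagen I and collagen II mRNA measured by RT-PCR relative to IL-1β-only cells. The collagen II/collagen I mRNA ratio served as a differentiation index. Mean ± SEM of ≥4 independent experiments; paired t test.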

[11] = target: T1, c-Jun N-terminal kinase, JNK (Homo sapiens); experiment: Inhibition of JNK activation in human primary chondrocytes assessed as reduction of IL-1beta-induced MMP1 mRNA expression at 200 ug/ml by quantitative RT-PCR analysis relative to IL-1beta treated control; type: cell-based; procedure, shortened: as §1
C28/I2 [12] = experiment: Inhibition of NFkappaB activation in human C28/I2 cells assessed as reduction of IL-1beta-induced protein-DNA complex formation at 200 ug/ml after 30 mins by ELISA relative to IL-1beta treated control; type: cell-based
Procedure, shortened: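 C28/I2 cells pretreated 30 min ± 200 μg/mL compound, then IL-1β 10 ng/mL for 30 min. Nuclear extracts incubated with biotinylated NF-κB consensus oligonucleotide in a colorimetric ELISA-type binding assay; absorbance taken as amount of active NF-κB–DNA complexes. Specificity checked with 10-fold molar excess of unlabeled wild-type or mutant oligonucleotide. Mean ± SEM, four experiments.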

Homo sapiens [13] = species on record: Homo sapiens; experiment: Antiinflammatory activity against human primary chondrocytes assessed as inhibition of IL-1beta-induced NO production after 30 mins by Griess method; type: functional
Homo sapiens [14] = species on record: Homo sapiens; experiment: Antiinflammatory activity against human primary chondrocytes assessed as inhibition of IL-1beta-induced iNOS mRNA expression after 30 mins by Western blotting analysis relative to IL-1beta treated control; type: functional
Homo sapiens [15] = species on record: Homo sapiens; experiment: Inhibition of NFkappaB activation in human primary chondrocytes assessed as reduction of IL-1beta-induced MMP13 mRNA expression at 200 ug/ml by quantitative RT-PCR analysis relative to IL-1beta treated control; type: cell-based; procedure, shortened: as §1

In the case of C[C@H]1CC[C@H]2C[C@@H]1C2(C)C, the inhibition (Homo sapiens [1]) is reported as “inactive” and the inhibition (Homo sapiens [2]) is reported as “Active”.
With CC1=CC[C@H]2C[C@@H]1C2(C)C the inhibition [3] was “inactive”, the response, % of control [4] was 65.8% and the level, % of control at 200 µg/mL [5] was 58.1%. The level, % of control (C28/I2 [6]) was 58.4% and the inhibition (Homo sapiens [2]) was “Active”.
For CC1(C)[C@H]2CC[C@@H](CO)[C@H]1C2, the inhibition (Homo sapiens [1]) was “inactive”.
With CC1=CC[C@@H]2C[C@H]1C2(C)C [1R-(+)-ALPHA-PINENE] the inhibition [3] was “inactive”, the inhibition (Homo sapiens [7]) was “Active” and the inhibition [8] was “Active”. For the same compound, the Activity [9] was 24.4%, the “fold change (FC)” value [10] was 2.6 and the inhibition [11] was “Active”. It also gave a response, % of control [4] of 51.3%, a level, % of control at 200 µg/mL [5] of 31.5% and a level, % of control (C28/I2 [6]) of 33.6%. For the same compound, the inhibition (C28/I2 [12]) was “Active”, the inhibition (Homo sapiens [13]) was “Dose-dependent effect” and the inhibition (Homo sapiens [14]) was “Active”. The inhibition (Homo sapiens [15]) was “Active”.
CC1=CCC2CC1C2(C)C (racemic) [ALPHA-PINENE] gave a level, % of control at 200 µg/mL [5] of 40.6%.
In the case of C=C1C(O)CC2CC1C2(C)C (configuration not stated), the inhibition (Homo sapiens [1]) is reported as “inactive”.
In the case of CC1(C)C2CC=C(CO)C1C2 (configuration not stated), the inhibition (Homo sapiens [1]) is reported as “inactive”.
For CC1=C[C@@H](O)[C@@H]2C[C@@H]1C2(C)C, the inhibition (Homo sapiens [1]) was “inactive”.
C=C1CCC2CC1C2(C)C (racemic) [BETA-PINENE] gave a level, % of control at 200 µg/mL [5] of 76.8%.
With CC1(C)[C@@H]2CC=C(C=O)[C@H]1C2 the inhibition (Homo sapiens [1]) was “inactive”.
